Assay results reported in ChEMBL document CHEMBL1125154, “An approach to trapping gamma-glutamyl radical intermediates proposed for vitamin K dependent carboxylase: alpha,beta-methyleneglutamic acid” (1990).
Blank lines part the entries; values can stand above or below the compound they belong to.

Columns and labels:
Rattus norvegicus [1] = species on record: Rattus norvegicus; experiment: Epoxide formation after incubation at 17 degree Centigrade for 60 min; assay type: functional
Method in brief: (§1)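 Microsomes came from vitamin K deficient rats dosed with 1 mg phylloquinone (ic) 15 min before killing. Incubation ran at 17 °C for 60 min, with the analogue at 5 mM and/or the Glu-site substrate at 0.5 mM. To extract, 0.5 mL of mix was quenched with 2 volumes of 3:2 2-propanol–hexane, vortexed, held 15 min at 4 °C, and centrifuged. The hexane layer was dried under N₂ and epoxide reported as nmol. Values are mean ± SD of four values.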

[2] = target: T1, Vitamin K-dependent gamma-carboxylase (Rattus norvegicus) (UniProt O88496); experiment: Vitamin K-dependent gamma-carboxylase activity was assayed in liver microsomes prepared from vitamin K deficient rats incubated at 17 degree Celsius for 30 min; conditions: Microsome
T1 sequence (whole entry): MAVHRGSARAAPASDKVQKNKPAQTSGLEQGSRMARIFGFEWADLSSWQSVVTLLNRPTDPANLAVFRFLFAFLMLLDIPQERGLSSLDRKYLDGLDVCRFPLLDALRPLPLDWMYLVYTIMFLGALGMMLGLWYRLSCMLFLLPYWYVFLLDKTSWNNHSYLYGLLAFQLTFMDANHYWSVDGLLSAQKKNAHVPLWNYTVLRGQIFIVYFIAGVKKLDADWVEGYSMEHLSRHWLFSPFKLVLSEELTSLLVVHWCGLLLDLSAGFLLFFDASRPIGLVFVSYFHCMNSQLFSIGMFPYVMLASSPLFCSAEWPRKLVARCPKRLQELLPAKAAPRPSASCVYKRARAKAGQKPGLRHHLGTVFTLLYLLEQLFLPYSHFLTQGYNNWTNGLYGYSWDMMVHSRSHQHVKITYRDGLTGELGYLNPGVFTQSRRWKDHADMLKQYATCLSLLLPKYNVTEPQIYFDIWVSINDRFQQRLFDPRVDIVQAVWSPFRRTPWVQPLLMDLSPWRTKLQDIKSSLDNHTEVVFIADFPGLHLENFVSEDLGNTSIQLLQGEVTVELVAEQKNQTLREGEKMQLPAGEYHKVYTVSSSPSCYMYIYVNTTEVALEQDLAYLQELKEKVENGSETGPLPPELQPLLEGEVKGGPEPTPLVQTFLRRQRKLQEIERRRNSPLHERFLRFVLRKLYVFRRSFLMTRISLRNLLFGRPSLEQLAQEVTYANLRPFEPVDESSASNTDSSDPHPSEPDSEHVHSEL
Method in brief: (§2)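 Rat liver microsomes from vitamin K deficient animals were used, following the Wood and Suttie method. Carboxylation was read as ¹⁴CO₂ incorporation into the Glu-site substrate, in dpm. The cyclopropyl analogue was tested at 2 mM, the Glu-site substrate at 1 mM, each alone or combined. Incubation ran at 17 °C for 30 min. Values are mean ± SD of four values.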

[3] = target: T1, Vitamin K-dependent gamma-carboxylase (Rattus norvegicus); experiment: Vitamin K-dependent gamma-carboxylase activity was assayed in liver microsomes prepared from vitamin K deficient rats incubated at 17 degree Celsius for 60 min; conditions: Microsome
Method in brief: (§3)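 Liver microsomal carboxylase came from vitamin K deficient rats. Activity was taken as ¹⁴CO₂ incorporation into the Glu-site substrate, in dpm. The analogue was present at 5 mM and/or the Glu-site substrate at 0.5 mM. Incubation ran at 17 °C for 60 min. Values are mean ± SD of four values.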

Rattus norvegicus [4] = species on record: Rattus norvegicus; experiment: Epoxide formation was determined at a concentration 0.5 mM of compound along with 5 mM of 1-tert-Butoxycarbonylamino-2-carboxymethyl-cyclopropanecarboxylic acid benzyl ester; assay type: functional; method in brief: as §1
Rattus norvegicus [5] = species on record: Rattus norvegicus; experiment: Epoxide formation was determined at a concentration of 0.5 mM incubation at 17 degree Celsius for 60 minutes; assay type: functional; method in brief: as §1
[6] = target: T1, Vitamin K-dependent gamma-carboxylase (Rattus norvegicus); experiment: Inhibition of vitamin K dependent carboxylase was determined at a concentration of 0.5 mM of compound along with 5 mM of 1-tert-Butoxycarbonylamino-2-carboxymethyl-cyclopropanecarboxylic acid benzyl ester; method in brief: as §3
[7] = target: T1, Vitamin K-dependent gamma-carboxylase (Rattus norvegicus); experiment: Inhibition of Vitamin K-dependent gamma-carboxylase was determined at a concentration of 1 mM, incubations were at 17 degree Centigrade for 30 minutes; method in brief: as §2
[8] = target: T1, Vitamin K-dependent gamma-carboxylase (Rattus norvegicus); experiment: Inhibition of vitamin K dependent carboxylase was determined at a concentration of 1 mM of compound along with 2 mM of 1-tert-Butoxycarbonylamino-2-carboxymethyl-cyclopropanecarboxylic acid benzyl ester; method in brief: as §2
[9] = target: T1, Vitamin K-dependent gamma-carboxylase (Rattus norvegicus); experiment: Inhibition of Vitamin K-dependent gamma-carboxylase was determined at a concentration of 0.5 mM, incubations were at 17 degree Celsius for 60 minutes
Rattus norvegicus [10] = species on record: Rattus norvegicus; experiment: Compound was evaluated for the epoxide formation at 5 mM incubations were at 17 degree Celsius for 60 minutes; assay type: functional; method in brief: as §1
[11] = target: T1, Vitamin K-dependent gamma-carboxylase (Rattus norvegicus); experiment: Vitamin K-dependent gamma-carboxylase activity was assayed in liver microsomes prepared from vitamin K deficient rats incubated at 17 degree Celsius for 30 min (compounds tested the ratio of 2 mM 19 and 1 mM 20); conditions: Microsome; method in brief: as §2
[12] = target: T1, Vitamin K-dependent gamma-carboxylase (Rattus norvegicus); experiment: Vitamin K-dependent gamma-carboxylase activity was assayed in liver microsomes prepared from vitamin K deficient rats incubated at 17 degree Celsius for 60 min (compounds tested the ratio of 5 mM 19 and 0.5 mM 20); conditions: Microsome; method in brief: as §3
Rattus norvegicus [13] = species on record: Rattus norvegicus; experiment: Epoxide formation after incubation at 17 degree Celsius for 60 min (compounds tested the ratio of 5 mM 19 and 0.5 mM 20); assay type: functional; method in brief: as §1
[14] = target: T1, Vitamin K-dependent gamma-carboxylase (Rattus norvegicus); experiment: Inhibition of Vitamin K-dependent gamma-carboxylase was determined at a concentration of 2 mM, incubations were at 17 degree Celsius for 30 minutes; method in brief: as §2
[15] = target: T1, Vitamin K-dependent gamma-carboxylase (Rattus norvegicus); experiment: Inhibition of Vitamin K-dependent gamma-carboxylase was determined at a concentration of 5 mM, incubations were at 17 degree Centigrade for 60 minutes

Carboxylase activity [2]: 5800 dpm
Carboxylase activity [3]: 12600 dpm
Compound: CC(C)(C)OC(=O)NC(CCC(=O)O)C(=O)OCc1ccccc1 (stereo not given)
Epoxide formation (Rattus norvegicus [1]): 7.1 nmol

Carboxylase activity [11]: 5770 dpm
Carboxylase activity [12]: 12200 dpm
Compound: CC(C)(C)OC(=O)NC(CCC(=O)O)C(=O)OCc1ccccc1.CC(C)(C)OC(=O)NC1(C(=O)OCc2ccccc2)CC1CC(=O)O (stereo not given) [listing 1 of 2 here]

Carboxylase activity [14]: 300 dpm
Carboxylase activity [15]: 690 dpm
Compound: CC(C)(C)OC(=O)NC1(C(=O)OCc2ccccc2)CC1CC(=O)O (stereo not given) [listing 2 of 2 here]

Further lines, the compound ahead of its results:

Compound: CC(C)(C)OC(=O)N[C@H](CCC(=O)O)C(=O)OCc1ccccc1
Epoxide formation (Rattus norvegicus [4]): 6.7 nmol
Epoxide formation (Rattus norvegicus [5]): 7.1 nmol
Carboxylase activity [6]: 12200 dpm
Carboxylase activity [7]: 5800 dpm
Carboxylase activity [8]: 5770 dpm
Carboxylase activity [9]: 12600 dpm

Compound: CC(C)(C)OC(=O)NC1(C(=O)OCc2ccccc2)CC1CC(=O)O (stereo not given) [listing 1 of 2 here]
Epoxide formation (Rattus norvegicus [10]): 5.1 nmol

Compound: CC(C)(C)OC(=O)NC(CCC(=O)O)C(=O)OCc1ccccc1.CC(C)(C)OC(=O)NC1(C(=O)OCc2ccccc2)CC1CC(=O)O (stereo not given) [listing 2 of 2 here]
Epoxide formation (Rattus norvegicus [13]): 6.7 nmol
